The record followed here is ChEMBL document CHEMBL1146547, “Bulbinelonesides A-E, phenylanthraquinone glycosides from the roots of Bulbinella floribunda” (J Nat Prod, 2003).

In one assay the test system is HSC-2. Description: Cytotoxicity against human HSC2 cells by MTT assay. Format: functional, cell-based. A digest of the protocol:
(§1)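 Cells were grown in DMEM with 10% heat-inactivated FBS and penicillin/streptomycin under humidified 5% CO2. HPC came from premolar pulp explants and were used at passages 5–10. Cells were trypsinized, seeded at 6 × 10^3 to 1.2 × 10^4, incubated 24 h, washed with PBS, then exposed to compound for 24 h. MTT (0.2 mg/mL, 4 h) was added, cells were lysed in DMSO, and A540 was read. LD50 was taken from the dose-response curve.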
For orientation: Tetrazolium dyes change colour on reduction, which living cells bring about.

The nature of assay [1]: Cytotoxicity against human HPC by MTT assay. In outline:
as §1

SMILES strings stand for the structures. In brackets after ≈: the same amount, converted by molar mass.

For `COc1cc(O)c(C(C)=O)c(O)c1-c1c(C)cc(O)c2c1C(=O)c1cccc(O)c1C2=O`, the results for the IC50 (in the assay on HSC-2; in assay [1]) were 25 µg/mL (≈ 57.6 µM) and 57 µg/mL (≈ 131 µM), respectively.

Turning to `COc1cc(O[C@@H]2O[C@H](CO)[C@@H](O)[C@H](O)[C@H]2O)c(-c2c(C)cc(O)c3c2C(=O)c2cccc(O)c2C3=O)c(O)c1C(C)=O` [BULBINELONESIDE A], the IC50 (commonly the concentration at which inhibition is half-maximal) in the assay with HSC-2 is 36 µg/mL (≈ 60.3 µM); in assay [1] it was more than 120 µg/mL.

`CC(=O)c1c(O)cc(O[C@@H]2OC[C@@H](O)[C@H](O)[C@H]2O)c(-c2c(C)cc(O)c3c2C(=O)c2cccc(O)c2C3=O)c1O` [BULBINELONESIDE B]: the values for the IC50 (in the assay on HSC-2; in assay [1]) were 56 µg/mL (≈ 101 µM) and more than 120 µg/mL, respectively.

In the case of `CC(=O)c1c(O[C@@H]2OC[C@@H](O)[C@H](O)[C@H]2O)cc(O)c(-c2c(C)cc(O)c3c2C(=O)c2cccc(O)c2C3=O)c1O` [BULBINELONESIDE C], the IC50 (with HSC-2; in assay [1]) was more than 120 µg/mL each time.

Consider `CC(=O)c1c(O[C@@H]2O[C@H](CO)[C@@H](O)[C@H](O)[C@H]2O)cc(O)c(-c2c(C)cc(O)c3c2C(=O)c2cccc(O)c2C3=O)c1O` [BULBINELONESIDE D], for which the concentration for half-maximal inhibition (IC50) (with HSC-2; in assay [1]) was more than 120 µg/mL in each case.

Regarding `CC(=O)c1c(O[C@@H]2OC[C@@H](O)[C@H](O[C@@H]3O[C@H](CO)[C@@H](O)[C@H](O)[C@H]3O)[C@H]2O)cc(O)c(-c2c(C)cc(O)c3c2C(=O)c2cccc(O)c2C3=O)c1O` [BULBINELONESIDE E], the IC50 (in the assay with HSC-2; in assay [1]) was more than 120 µg/mL in each case.

For `COc1cc([C@@H]2c3cc4c(cc3[C@@H](O[C@@H]3O[C@@H]5CO[C@@H](C)O[C@H]5[C@H](O)[C@H]3O)[C@H]3COC(=O)[C@H]23)OCO4)cc(OC)c1O` [ETOPOSIDE], the results for the 50% inhibitory concentration (IC50) (in the assay with HSC-2; in assay [1]) were 24 µg/mL (≈ 40.8 µM) and more than 120 µg/mL, respectively.

Turning to `COc1cc(O)c(-c2c(C)cc(O)c3c2C(=O)c2cccc(O)c2C3=O)c(O)c1C(C)=O` [KNIPHOLONE], the IC50 was 33 µg/mL (≈ 76 µM) with HSC-2 and more than 120 µg/mL in assay [1].
